How the values were obtained:
H5N1 subtype [1] = assay: Antiviral activity against Influenza A virus Gull/PA/4175/83/H5N1 infected MDCK cells after 42 to 46 hrs by neutral red dye uptake assay; assay type: functional, organism-based, Influenza A virus (A/gull/Pennsylvania/4175/83(H5N1)); settings: mdck
Influenza A virus [2] = assay: Antiviral activity against Influenza A virus California/07/2009 /H1N1 infected MDCK cells assessed as inhibition of virus-induced cytopathic effect after 3 days; assay type: functional, organism-based, A/California/07/2009(H1N1); settings: mdck
Influenza B virus [3] = assay: Antiviral activity against Influenza B virus Malaysia/2506/2004 infected MDCK cells after 3 days by virus yield reduction assay; assay type: functional, B/Malaysia/2506/2004
In short: (§1)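 Yield reduction assay: MDCK cells got serial compound dilutions and ≤300 CCID50 virus, in triplicate. Progeny virus was titrated. EC90 is the concentration reducing the infectious titer by 90%, as the mean of triplicates.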

[4] = Selectivity ratio of IC50 for MDCK cells to EC50 for inhibition of virus-induced cytopathic effect of Influenza A virus Gull/PA/4175/83/H5N1; assay type: cell-based; settings: dog, mdck
In short: (§2)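 IC50 (50% inhibition of uninfected MDCK cells) divided by EC50 (concentration reducing virus-induced CPE by 50%, scored visually), both from replicate serial-dilution assays.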

[5] = Selectivity ratio of IC50 for MDCK cells to EC50 for Influenza B virus Malaysia/2506/2004 by neutral red dye uptake assay; assay type: ADME, cell-based; settings: dog, mdck
In short: (§3)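 Neutral red uptake in MDCK cells: IC50 (50% inhibition of uninfected cells) divided by EC50 (50% inhibition of virus effect), both from replicate serial-dilution assays.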

[6] = Selectivity ratio of IC50 for MDCK cells to EC50 for Influenza A virus California/07/2009 /H1N1 by neutral red dye uptake assay; assay type: ADME, cell-based; settings: dog, mdck; in short: as §3
H5N1 subtype [7] = assay: Antiviral activity against Influenza A virus Hong Kong/213/2003/H5N1 infected MDCK cells after 42 to 46 hrs by neutral red dye uptake assay; assay type: functional, organism-based, Influenza A virus (A/Hong Kong/213/2003(H5N1)); settings: mdck
[8] = Selectivity ratio of IC50 for MDCK cells to EC90 for Influenza A virus Hong Kong/213/2003/H5N1 by virus yield reduction assay; assay type: ADME, cell-based; settings: dog, mdck
In short: (§4)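 IC50 (50% inhibition of uninfected MDCK cells) divided by EC90 (concentration reducing the infectious virus titer by 90% in the yield reduction assay).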

H5N1 subtype [9] = assay: Antiviral activity against Influenza A virus Gull/PA/4175/83/H5N1 infected MDCK cells assessed as inhibition of virus-induced cytopathic effect after 3 days; assay type: functional, organism-based, Influenza A virus (A/gull/Pennsylvania/4175/83(H5N1)); settings: mdck
[10] = Selectivity ratio of IC50 for MDCK cells to EC50 for inhibition of virus-induced cytopathic effect of Influenza A virus Solomon Islands/03/2006/H1N1; assay type: cell-based; settings: dog, mdck; in short: as §2
[11] = Selectivity ratio of IC50 for MDCK cells to EC50 for Influenza A virus Duck/MN/1525/81/H5N1 by neutral red dye uptake assay; assay type: ADME, cell-based; settings: dog, mdck; in short: as §3
H5N1 subtype [12] = assay: Antiviral activity against Influenza A virus Hong Kong/213/2003/H5N1 infected MDCK cells after 3 days by virus yield reduction assay; assay type: functional, Influenza A virus (A/Hong Kong/213/2003(H5N1))
Influenza A virus [13] = assay: Antiviral activity against Influenza A virus Vietnam/1203/ 2004H/H5N1 infected MDCK cells after 3 days by virus yield reduction assay; assay type: functional, A/Viet Nam/1203/2004(H5N1)
[14] = Selectivity ratio of IC50 for MDCK cells to EC50 for inhibition of virus-induced cytopathic effect of Influenza A virus Vietnam/1203/ 2004H/H5N1; assay type: cell-based; settings: dog, mdck; in short: as §2
Influenza A virus [15] = assay: Antiviral activity against Influenza A virus California/07/2009 /H1N1 infected MDCK cells after 3 days by virus yield reduction assay; assay type: functional, A/California/07/2009(H1N1)
Influenza A virus [16] = assay: Antiviral activity against Influenza A virus Wisconsin/67/2005/H3N2 infected MDCK cells assessed as inhibition of virus-induced cytopathic effect after 3 days; assay type: functional, organism-based, Influenza A virus (A/Wisconsin/67/2005(H3N2)); settings: mdck
In short: (§5)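 Triplicate MDCK (ATCC CCL-34) wells got serial dilutions of compound. They were then inoculated with ≤300 CCID50, enough for ~100% CPE in control wells within 3 days, using the same inoculum for all replicates. CPE was scored visually. EC50 is the concentration reducing CPE by 50%, as the mean of triplicates.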

Influenza B virus [17] = assay: Antiviral activity against Influenza B virus Malaysia/2506/2004 infected MDCK cells assessed as inhibition of virus-induced cytopathic effect after 3 days; assay type: functional, organism-based, B/Malaysia/2506/2004; settings: mdck; in short: as §5
[18] = Selectivity ratio of IC50 for MDCK cells to EC50 for Influenza A virus Gull/PA/4175/83/H5N1 by neutral red dye uptake assay; assay type: ADME, cell-based; settings: dog, mdck; in short: as §3
H5N1 subtype [19] = assay: Antiviral activity against Influenza A virus Duck/MN/1525/81/H5N1 infected MDCK cells assessed as inhibition of virus-induced cytopathic effect after 3 days; assay type: functional, organism-based, Influenza A virus (A/duck/Minnesota/1525/1981(H5N1)); settings: mdck
[20] = Selectivity ratio of IC50 for MDCK cells to EC90 for Influenza A virus California/07/2009 /H1N1 by virus yield reduction assay; assay type: ADME, cell-based; settings: dog, mdck; in short: as §4
[21] = Selectivity ratio of IC50 for MDCK cells to EC90 for Influenza A virus Vietnam/1203/ 2004H/H5N1 by virus yield reduction assay; assay type: ADME, cell-based; settings: dog, mdck; in short: as §4
[22] = Selectivity ratio of IC50 for MDCK cells to EC50 for Influenza A virus Wisconsin/67/2005/H3N2 by neutral red dye uptake assay; assay type: ADME, cell-based; settings: dog, mdck; in short: as §3
[23] = Selectivity ratio of IC50 for MDCK cells to EC50 for inhibition of virus-induced cytopathic effect of Influenza B virus Malaysia/2506/2004; assay type: cell-based; settings: dog, mdck; in short: as §2
[24] = Selectivity ratio of IC50 for MDCK cells to EC50 for Influenza A virus Vietnam/1203/ 2004H/H5N1 by neutral red dye uptake assay; assay type: ADME, cell-based; settings: dog, mdck; in short: as §3
[25] = tested on: Influenza A virus (A/Puerto Rico/8/1934(H1N1)); assay: Antiviral activity against Influenza A virus Solomon Islands/03/2006/H1N1 infected MDCK cells after 42 to 46 hrs by neutral red dye uptake assay; assay type: functional, organism-based, Influenza A virus (A/Solomon Islands/3/2006(H1N1)); settings: mdck
In short: (§6)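 Triplicate MDCK wells got serial compound dilutions, then ≤300 CCID50 of virus, with the same inoculum for all replicates. Antiviral effect was read by neutral red dye uptake. EC50 is the concentration giving 50% inhibition of the virus effect, as the mean of triplicates.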

Influenza A virus [26] = assay: Antiviral activity against Influenza A virus Vietnam/1203/ 2004H/H5N1 infected MDCK cells after 42 to 46 hrs by neutral red dye uptake assay; assay type: functional, organism-based, A/Viet Nam/1203/2004(H5N1); settings: mdck
[27] = Selectivity ratio of IC50 for MDCK cells to EC50 for inhibition of virus-induced cytopathic effect of Influenza A virus Wisconsin/67/2005/H3N2; assay type: cell-based; settings: dog, mdck; in short: as §2
[28] = Antiviral activity against Influenza A virus Solomon Islands/03/2006/H1N1 infected MDCK cells assessed as inhibition of virus-induced cytopathic effect after 3 days; assay type: functional, organism-based, Influenza A virus (A/Solomon Islands/3/2006(H1N1)); settings: mdck; in short: as §5
H5N1 subtype [29] = assay: Antiviral activity against Influenza A virus Duck/MN/1525/81/H5N1 infected MDCK cells after 3 days by virus yield reduction assay; assay type: functional, Influenza A virus (A/duck/Minnesota/1525/1981(H5N1))
H5N1 subtype [30] = assay: Antiviral activity against Influenza A virus Duck/MN/1525/81/H5N1 infected MDCK cells after 42 to 46 hrs by neutral red dye uptake assay; assay type: functional, organism-based, Influenza A virus (A/duck/Minnesota/1525/1981(H5N1)); settings: mdck
[31] = Selectivity ratio of IC50 for MDCK cells to EC50 for Influenza A virus Solomon Islands/03/2006/H1N1 by neutral red dye uptake assay; assay type: ADME, cell-based; settings: dog, mdck; in short: as §3
Influenza A virus [32] = assay: Antiviral activity against Influenza A virus Wisconsin/67/2005/H3N2 infected MDCK cells after 3 days by virus yield reduction assay; assay type: functional, Influenza A virus (A/Wisconsin/67/2005(H3N2)); in short: as §1
Influenza A virus [33] = assay: Antiviral activity against Influenza A virus Wisconsin/67/2005/H3N2 infected MDCK cells after 42 to 46 hrs by neutral red dye uptake assay; assay type: functional, organism-based, Influenza A virus (A/Wisconsin/67/2005(H3N2)); settings: mdck; in short: as §6
Influenza A virus [34] = assay: Antiviral activity against Influenza A virus Vietnam/1203/ 2004H/H5N1 infected MDCK cells assessed as inhibition of virus-induced cytopathic effect after 3 days; assay type: functional, organism-based, A/Viet Nam/1203/2004(H5N1); settings: mdck
Influenza B virus [35] = assay: Antiviral activity against Influenza B virus Malaysia/2506/2004 infected MDCK cells after 42 to 46 hrs by neutral red dye uptake assay; assay type: functional, organism-based, B/Malaysia/2506/2004; settings: mdck; in short: as §6
[36] = Selectivity ratio of IC50 for MDCK cells to EC50 for inhibition of virus-induced cytopathic effect of Influenza A virus Duck/MN/1525/81/H5N1; assay type: cell-based; settings: dog, mdck; in short: as §2
[37] = Selectivity ratio of IC50 for MDCK cells to EC90 for Influenza A virus Duck/MN/1525/81/H5N1 by virus yield reduction assay; assay type: ADME, cell-based; settings: dog, mdck; in short: as §4
[38] = Selectivity ratio of IC50 for MDCK cells to EC90 for Influenza A virus Wisconsin/67/2005/H3N2 by virus yield reduction assay; assay type: ADME, cell-based; settings: dog, mdck; in short: as §4
[39] = Selectivity ratio of IC50 for MDCK cells to EC90 for Influenza A virus Solomon Islands/03/2006/H1N1 by virus yield reduction assay; assay type: ADME, cell-based; settings: dog, mdck; in short: as §4
[40] = Selectivity ratio of IC50 for MDCK cells to EC50 for Influenza A virus Hong Kong/213/2003/H5N1 by neutral red dye uptake assay; assay type: ADME, cell-based; settings: dog, mdck; in short: as §3
[41] = tested on: Influenza A virus (A/Puerto Rico/8/1934(H1N1)); assay: Antiviral activity against Influenza A virus Solomon Islands/03/2006/H1N1 infected MDCK cells after 3 days by virus yield reduction assay; assay type: functional, Influenza A virus (A/Solomon Islands/3/2006(H1N1)); in short: as §1
[42] = Selectivity ratio of IC50 for MDCK cells to EC90 for Influenza B virus Malaysia/2506/2004 by virus yield reduction assay; assay type: ADME, cell-based; settings: dog, mdck; in short: as §4
Influenza A virus [43] = assay: Antiviral activity against Influenza A virus California/07/2009 /H1N1 infected MDCK cells after 42 to 46 hrs by neutral red dye uptake assay; assay type: functional, organism-based, A/California/07/2009(H1N1); settings: mdck
[44] = Selectivity ratio of IC50 for MDCK cells to EC50 for inhibition of virus-induced cytopathic effect of Influenza A virus California/07/2009 /H1N1; assay type: cell-based; settings: dog, mdck; in short: as §2

Nc1ccn([C@@H]2C[C@H](CO)[C@@H](O)[C@H]2O)c(=O)n1 (racemic)
EC50 (H5N1 subtype [1]): 1.4 µM | EC50 (Influenza A virus [2]): 1.5 µM | EC90 (Influenza B virus [3]): 3.8 µM | Ratio IC50/EC50 [4]: > 376 | Ratio IC50/EC50 [5]: > 318 | Ratio IC50/EC50 [6]: > 218 | EC50 (H5N1 subtype [7]): 1.8 µM | Ratio [8]: > 207 | EC50 (H5N1 subtype [9]): 1.1 µM | Ratio IC50/EC50 [10]: > 218 | Ratio IC50/EC50 [11]: > 83 | EC90 (H5N1 subtype [12]): 2 µM | EC90 (Influenza A virus [13]): 12.1 µM | Ratio IC50/EC50 [14]: > 414 | EC90 (Influenza A virus [15]): 4.4 µM | EC50 (Influenza A virus [16]): 2.8 µM | EC50 (Influenza B virus [17]): 0.8 µM | Ratio IC50/EC50 [18]: > 296 | EC50 (H5N1 subtype [19]): 2.4 µM | Ratio [20]: > 94 | Ratio [21]: > 34 | Ratio IC50/EC50 [22]: > 90 | Ratio IC50/EC50 [23]: > 518 | Ratio IC50/EC50 [24]: > 143 | EC50 [25]: 2 µM | EC50 (Influenza A virus [26]): 2.9 µM | Ratio IC50/EC50 [27]: > 148 | EC50 [28]: 1.9 µM | EC90 (H5N1 subtype [29]): 17.6 µM | EC50 (H5N1 subtype [30]): 5 µM | Ratio IC50/EC50 [31]: > 207 | EC90 (Influenza A virus [32]): 3.5 µM | EC50 (Influenza A virus [33]): 4.6 µM | EC50 (Influenza A virus [34]): 1 µM | EC50 (Influenza B virus [35]): 1.3 µM | Ratio IC50/EC50 [36]: > 173 | Ratio [37]: > 24 | Ratio [38]: > 118 | Ratio [39]: > 180 | Ratio IC50/EC50 [40]: > 230 | EC90 [41]: 2.3 µM | Ratio [42]: > 109 | EC50 (Influenza A virus [43]): 1.9 µM | Ratio IC50/EC50 [44]: > 276

From ChEMBL document CHEMBL1156973, “(-)-Carbodine: enantiomeric synthesis and in vitro antiviral activity against various strains of influenza virus including H5N1 (avian influenza) and novel 2009 H1N1 (swine flu)” (Bioorg Med Chem Lett, 2010)
